Shown are actives, neighbours in structure and some others; about 3.5% of the full set was active somewhere.
MrgX1 agonist: agonists of human MrgX1 receptor; AID 588627; B-score at 10 µM; 310,000 compounds, 0.44% hits; MrgX1-HEK293 cells, Fluo-4 calcium fluorescence, agonist mode; hits give high values;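 active means calcium response B-score plate-corrected fluorescence ratio at least 3 library SD, with starting fluorescence B-score inside 5 SD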
Target sequence (Q96LB2 whole entry, looked up): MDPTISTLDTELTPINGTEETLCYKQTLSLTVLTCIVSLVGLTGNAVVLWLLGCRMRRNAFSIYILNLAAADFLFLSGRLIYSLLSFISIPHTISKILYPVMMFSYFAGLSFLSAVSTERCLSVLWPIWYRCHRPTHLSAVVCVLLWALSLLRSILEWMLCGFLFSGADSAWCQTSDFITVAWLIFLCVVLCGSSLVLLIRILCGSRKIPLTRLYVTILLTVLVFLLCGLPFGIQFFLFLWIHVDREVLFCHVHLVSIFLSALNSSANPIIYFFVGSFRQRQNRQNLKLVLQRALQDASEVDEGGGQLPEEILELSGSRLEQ
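Test system: HEK293 cells stably expressing human MrgX1 receptor; Input: fifteen thousand cells per well; Dosing: compound delivered in addition one of three; Schedule: overnight seeding, then 1 h dark dye loading; Technique: Fluo-4 NW calcium fluorescence; Measure: B-scored fluorescence response ratio; Controls: positive and negative controls per plate.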
RGS4 pot: potentiators or activators of RGS4. HEK293 M3R/inducible RGS4, carbachol calcium flux Fluo4; hits give low values. B-score at 10 µM. AID 463111. 310,000 compounds, 0.92% hits;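 active means B-score of the integrated calcium signal more than 4 SD below the library mean, with starting fluorescence not abnormally high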;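 further: negative B-score means reduced calcium response which marks RGS4 activation or potentiation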
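System: HEK293 FlpIn-TREx cells, stable M3R, doxycycline-inducible RGS4. Timing: overnight RGS4 induction, 30 min dye load 37 °C, 20 min compound RT. Also added: carbachol, ECmax concentration. Measured by: Fluo4 fluorescence kinetic imaging of calcium. Evaluation: integrated calcium ratio converted to B score.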
RGS4 inh: inhibitors of human RGS4; HEK293 M3R/RGS4 inducible, Fluo-4 calcium flux; hits give high values; triggered by carbachol at its EC20; B-score at 10 µM; 310,000 compounds, 0.45% hits; P49798;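 active means B-score, a plate-corrected calcium signal, over three deviations above library mean, with baseline fluorescence within five deviations of library mean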;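 further: RGS4 expression induced by doxycycline in cells with stable M3 receptor; B-score is computed from the integrated fluorescence ratio over baseline after carbachol; higher B-score means a larger calcium signal and so more RGS4 inhibition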
Target sequence (P49798 whole entry, looked up): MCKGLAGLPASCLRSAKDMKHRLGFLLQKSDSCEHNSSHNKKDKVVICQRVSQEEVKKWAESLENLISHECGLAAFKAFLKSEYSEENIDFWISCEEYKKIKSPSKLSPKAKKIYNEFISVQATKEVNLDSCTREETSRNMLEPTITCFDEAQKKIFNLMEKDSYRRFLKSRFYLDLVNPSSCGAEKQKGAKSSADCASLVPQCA
MrgX1 antagonist: human MrgX1 receptor antagonism, primary screen; MRGX1-HEK293 calcium flux, Fluo-4, BAM8-22 antagonism; hits give low values; Q96LB2; B-score at 10 µM; 310,000 compounds, 1.3% hits; AID 588676;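 active means calcium-response B-score plate-corrected more than 3 library SD below zero, starting fluorescence within 5 deviations, no agonist response on first addition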;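 further: peak minus trough fluorescence over baseline after final BAM8-22 challenge near maximal dose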
MrgX1 allo act: allosterically activates human MrgX1 receptor signaling; B-score at 10 µM; Q96LB2; 310,000 compounds, 0.63% hits; MrgX1-HEK293, Fluo-4 calcium flux, FDSS; hits give high values;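 active means plate-corrected calcium response at least 3 library SD above typical, normal starting fluorescence, not activating the receptor alone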;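 further: compound read alongside a low EC10 to EC30 dose of BAM8-22 agonist; peak minus trough fluorescence over baseline measured at the second addition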
MrgX1 allo conf: confirmation of human MrgX1 receptor positive allosteric modulators | activation (ratio percentage), % at 10 µM | MrgX1-HEK293, Fluo-4 calcium fluorescence, FDSS | shares compounds with MrgX1 allo act | 1,200 compounds, 13% hits;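 active means ratio at least 3 SD above the weak peptide control, stable starting fluorescence, no direct agonism earlier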;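 further: compound followed by low BAM8-22 agonist challenge near EC20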
HEK293 Ca flux: activity in parental HEK293 cells lacking MrgX1. shares compounds with MrgX1 antagonist. Fluo-4 calcium fluorescence, FDSS. fluorescence ratio F(max-min)/F0 at 10 µM. 4,000 compounds, 2% hits. AID 624111;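 active means duplicate-averaged calcium fluorescence ratio at least three times the standard deviation of buffer wells, a nonspecific response in parental cells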
HEK293 Ca counter: counter-screen for MrgX1 allosteric activators: effect in parental HEK293 cells; 4,000 compounds, 0.4% hits; parental HEK293 calcium flux, Fluo-4 fluorescence ratio; hits give high values; fluorescence ratio F(max-min)/F0 at 10 µM; shares compounds with MrgX1 antagonist; AID 624114;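 active means calcium fluorescence ratio, averaged over duplicates, at least 3 SD of the buffer-well ratio, meaning a nonspecific response in receptor-free cells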;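 further: untransfected parental HEK293 lacking MrgX1 used as counterscreen for MrgX1 allosteric activators; fluorescence change taken during the second addition on a kinetic imager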
HEK293 Ca cntr2: counter-screen for MrgX1 activators: effect in parental HEK293 cells | AID 624115 | shares compounds with MrgX1 antagonist | Fluo-4 calcium fluorescence (FDSS); hits give high values | 4,000 compounds, 8.7% hits | fluorescence ratio F(max-min)/F0 at 10 µM;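 active means calcium fluorescence ratio at least three times the spread of buffer wells, meaning a non-specific response in parental cells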
Numbers stand for hits; n = inactive; x = no result given.

SMILES	MrgX1 agonist	RGS4 pot	RGS4 inh	MrgX1 antagonist	MrgX1 allo act	MrgX1 allo conf	HEK293 Ca flux	HEK293 Ca counter	HEK293 Ca cntr2
C/C(=N\NC(=O)c1ccc(Cl)c(S(=O)(=O)Nc2ccccc2Cl)c1)c1ccncc1	n	n	n	n	21	n	n	n	n
O=C(NC(CSSCC(NC(=O)c1ccccc1)C(=O)O)C(=O)O)c1ccccc1 (stereo not drawn)	n	n	n	n	n	x	x	x	x
CCN(CC)CCNC(=O)c1ccc(NC(C)=O)cc1	n	n	n	n	n	x	x	x	x
O=C(Nc1ccc(Br)cc1)C1OCCc2ccccc21 (stereo not drawn)	n	n	n	n	10.7	n	n	n	n
COc1ccc(/C=C2/C(=O)ON=C2C)cc1Cl	n	n	n	n	n	x	x	x	x
CCCN1CCc2c(sc3nc(SCC)n(-c4ccc(OC)cc4)c(=O)c23)C1	x	n	n	x	x	x	x	x	x
Cc1ccc(CN2CCN(C3CCOCC3)CC2CCO)cc1 (stereo not drawn)	n	n	n	n	8.9	n	n	n	n
COc1ccc(NC(=O)c2ccc(-n3cncn3)c([N+](=O)[O-])c2)cc1OC	n	n	n	n	n	x	x	x	x
CCOc1ccccc1NC(=O)Cc1coc2ccc(C)cc12	n	n	n	n	13.8	n	n	n	n
Cc1cccc(C(=O)OCC(=O)Nc2c(C)nn(-c3ccccc3)c2C)c1O	n	n	n	n	n	x	x	x	x
CC(C)(C)c1nnc(NS(=O)(=O)c2cc(Cl)ccc2Cl)s1	n	n	n	n	12	n	n	n	n
CCN1C(=O)[C@@H]2[C@@H](c3ccc(-c4ccc(C(C)=O)cc4)cc3)N3CCCC[C@@]3(C(=O)OC)[C@@H]2C1=O	n	n	n	n	n	x	x	x	x
COc1ccc2c(C(=O)CN3CCN(c4ccccc4)CC3)c[nH]c2c1	n	n	n	n	n	x	x	x	x
CC1=CSC2=NC(=O)/C(=C\c3cccn3-c3ccc([N+](=O)[O-])cc3)C(=N)N12	n	n	n	n	26	24%	n	n	n
Cc1ccc(C(=O)Nc2ccccc2C(=O)NCc2ccco2)cc1S(=O)(=O)N1CCCCC1	n	n	n	n	n	x	x	x	x
COc1ccc2c(Cl)c(C(=O)N/N=C/c3ccc4c(c3)OCO4)sc2c1	n	n	n	n	n	x	x	x	x
N#CC1=C(N)Oc2cc(N)ccc2C1c1ccc(Cl)cc1 (stereo not drawn)	n	n	n	n	n	x	x	x	x
Cc1cc(C)nc(N(C#N)Cc2cccc(Cl)c2)n1	n	n	n	n	n	x	x	x	x
COc1cccc(NC(=O)CN2C(=O)COc3ccc(Cl)cc32)c1	n	n	n	n	7.7	n	n	n	n
C=CCOc1ccc2c(OC)c3ccoc3nc2c1OC	n	n	n	n	n	x	x	x	x
CCOC(=O)N1CCC(N2C(=O)c3ccc(C(=O)Nc4cccc(OC)c4)cc3C2=O)CC1	n	n	n	n	8	n	n	n	n
COc1ccc(S(=O)(=O)N(CC(=O)NC2CC3CCC2C3)c2ccccc2OC)cc1 (stereo not drawn)	n	n	n	n	8.3	n	n	n	n
CC1CC(C)CN(C(=O)C(C)N(C)CC(=O)Nc2ccc(Cl)cc2)C1 (stereo not drawn)	n	n	n	n	n	x	x	x	x
O=C(Nc1cc(C(F)(F)F)ccc1-n1cnc2ccccc21)c1ccccc1	n	n	n	n	n	x	x	x	x
C=CCN1C(=O)c2cccc3c(N4CCCCC4)ccc(c23)C1=O	n	n	n	n	n	x	x	x	x
SMILES	MrgX1 agonist	RGS4 pot	RGS4 inh	MrgX1 antagonist	MrgX1 allo act	MrgX1 allo conf	HEK293 Ca flux	HEK293 Ca counter	HEK293 Ca cntr2
CC(C)(C)Nc1ncnc2c1cnn2-c1ccccc1	n	n	n	n	7.72	n	n	n	n
CC(SCc1ccccc1)C(=O)Nc1ccccc1Br (stereo not drawn)	n	n	n	n	6.5	n	n	n	n
Cc1cc(C)cc(N(CCC#N)C(=O)COC(=O)c2nc3nc(C)cc(C)n3n2)c1	n	n	n	n	n	x	x	x	x
CCCc1ccc(OCC(=O)Nc2cc(S(=O)(=O)CC)ccc2O)cc1	n	n	n	n	24	n	n	n	n
CCN(Cc1ccncc1)C(=O)c1cc(COc2ccc(OC)cc2Cl)on1	n	n	n	n	n	x	x	x	x
O=C1COc2ccc(S(=O)(=O)NCc3ccc(Cl)cc3)cc2N1	n	n	n	n	6.5	n	n	n	n
Cc1ccc(-c2c[n+]3c(n2-c2ccccc2)SCC3)cc1	n	n	n	n	n	x	x	x	x
O=C(Nc1nnc(-c2cccs2)o1)c1ccc(S(=O)(=O)N2CCOCC2)cc1	n	n	n	n	n	x	x	x	x
O=c1c2ccccc2nc(/C=C/c2cc(Br)ccc2O)n1CCCO	n	n	n	n	n	x	x	x	x
O=C(Nc1cccc(F)c1)OC(CN1CCCCC1)C(F)(F)F (stereo not drawn)	n	n	n	n	7.2	n	n	n	n
CN1CCC(OC(=O)COc2ccc(C(C)(C)C)cc2)CC1	n	n	n	n	n	x	x	x	x
O=C(NC12CC3CC(CC(C3)C1)C2)c1ccccc1O	n	n	n	n	9.83	n	n	n	n
C=CCNc1nc(SCC=C)nc2ccsc12	n	n	n	n	7.42	n	n	n	n
Cc1cccc(C(=O)NC(=S)Nc2ccccc2C(=O)O)c1	n	n	n	n	n	x	x	x	x
CC(C)(C)c1[nH]nc2c1C(c1cccnc1)C(C#N)=C(N)O2 (stereo not drawn)	n	n	n	n	n	x	x	x	x
CC(=O)Nc1cc(C(=O)N2CCc3ccccc3C2)ccc1Sc1ccc(F)cc1	n	n	n	n	n	x	x	x	x
O=C(N1CCCCC1)N1CCN(C(c2ccccc2)c2ccccc2)CC1	n	n	n	n	6.9	n	n	n	n
CC/C(=C\C(=O)c1cccnc1)Nc1ccc(C)c(C)c1	n	n	n	n	8.7	n	n	n	n
CCc1ccc(OCC(=O)NC2CCCCC2)c(Br)c1	n	n	n	n	8.3	n	n	n	n
Cc1cccc(C)c1NCC(=O)N1CCN(Cc2ccccc2)CC1	n	n	n	n	n	x	x	x	x
CC1(C)Cc2cccc(Oc3ccc(S(=O)(=O)N4CCCCC4)cn3)c2O1	n	n	n	n	11.3	n	n	n	n
CCc1nonc1NC(=O)COc1ccc(Cl)c(C)c1	n	n	n	n	12	n	n	n	n

High-throughput results: PubChem, Johns Hopkins Ion Channel Center
